Most compounds without a hit are left out; they make up all but 2.6% or so of the library.
Runt-CBFb FRET = inhibitors of human RUNX1 Runt domain binding to CBFb; Cerulean-Runt/Venus-CBFb FRET ratio 530/480, 1 h; inhibition, % at 20 µM; Q01196+Q13951; AID 1496; 0.46% of 220,000 active;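 active means inhibition over about 50% at 20 µM in the single-dose screen, limit read from the data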;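 further: 0% = DMSO wells and 100% = excess unlabeled CBFb competitor control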
Target sequence (Q01196 whole entry, looked up, the tested form may be a part): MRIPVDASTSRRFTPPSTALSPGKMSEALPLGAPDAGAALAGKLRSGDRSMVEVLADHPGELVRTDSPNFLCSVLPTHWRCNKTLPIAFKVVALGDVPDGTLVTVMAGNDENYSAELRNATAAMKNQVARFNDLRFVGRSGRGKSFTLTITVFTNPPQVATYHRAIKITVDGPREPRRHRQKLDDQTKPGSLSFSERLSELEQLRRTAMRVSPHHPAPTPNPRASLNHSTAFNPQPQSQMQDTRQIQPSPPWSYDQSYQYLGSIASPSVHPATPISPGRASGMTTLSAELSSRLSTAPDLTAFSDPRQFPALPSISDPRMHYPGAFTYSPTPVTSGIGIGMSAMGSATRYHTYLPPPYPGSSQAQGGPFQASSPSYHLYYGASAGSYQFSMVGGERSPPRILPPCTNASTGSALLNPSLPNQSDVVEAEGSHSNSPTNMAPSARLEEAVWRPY
Target sequence (Q13951 whole entry, looked up, the tested form may be a part): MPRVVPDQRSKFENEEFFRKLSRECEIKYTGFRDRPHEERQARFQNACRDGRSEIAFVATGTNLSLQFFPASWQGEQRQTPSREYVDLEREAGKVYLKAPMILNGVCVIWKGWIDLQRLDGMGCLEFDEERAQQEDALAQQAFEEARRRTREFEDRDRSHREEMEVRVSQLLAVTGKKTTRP
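Assay system: Cerulean-Runt domain / Medium: Tris 50 mM pH 7.5, KCl, K2SO4, 0.01% BSA / Timing: protein complex preformed 1 h, compound exposure 1 h, room temperature, dark / Measured by: FRET, excitation 422 nm, emission at 530 and 480 nm / Evaluation: loss of energy transfer signal / Control set: 5 µM unlabeled CBFb as full-inhibition high control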
Runt-SMMHC FRET = Runt domain-CBFb-SMMHC interaction inhibition; Cerulean-Runt/Venus-CBFb-SMMHC FRET ratio 530/480, 1 h; inhibition, % at 20 µM; Q01196+Q13951; 0.74% of 220,000 active;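 active means mean inhibition across duplicate retests at 20 µM reaching about 50%, limit read from the data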;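 further: 0% = DMSO wells and 100% = wells with excess untagged CBFb-SMMHC; inhibitors lower the FRET ratio by blocking Runt binding to CBFb-SMMHC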
IMP-1 inhibitor = inhibitors of Pseudomonas aeruginosa IMP-1 metallo-beta-lactamase. purified IMP-1, nitrocefin hydrolysis, epi-absorbance fluorescence. inhibition, % at 5.6 µM. 0.45% of 290,000 active. AID 1556;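 active means inhibition above the mean plus 3 SD of all compounds in the same screening run, cut at about 4.5% in these data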;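 further: 0% = IMP-1 with DMSO and 100% = DMSO wells lacking enzyme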
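Assay system: purified IMP-1; Quantity: IMP-1 0.2 nM before substrate addition; Medium: HEPES buffer pH 7.1 with ZnSO4 and Brij 35; Incubation: 15 min enzyme–compound preincubation, then 25 min nitrocefin reaction, 25 °C; Signal: fluorescence quenching readout, ex 480/em 530 nm; Controls: DMSO with and without IMP-1; Repeats: singlicate testing.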
RanGTP-Impb inh = inhibitors of RanGTP-importin-beta interaction, primary screen, biochemical, FRET, CFP-Ran, YFP-importin-beta, homogeneous; cell-free CFP-Ran/YFP-importin-beta FRET ratio; inhibition, % (no concentration beside the values); 1.1% of 300,000 active; AID 2216;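 active means more than half of the replicate wells show a fall in the fluorescence ratio signal beyond about 16%, limit read from the data, passing the limit was not always enough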;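 further: 0% = DMSO wells and 100% = Ran loaded with GDP instead of GTP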
VIM-2 inhibitor = blocks Pseudomonas aeruginosa VIM-2 metallo-beta-lactamase. purified VIM-2, nitrocefin hydrolysis, epi-absorbance fluorescence. inhibition, % at 5.6 µM. 0.89% of 290,000 active. AID 1527;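 active means inhibition above the mean of all tested compounds plus 3 SD, cutoff set per screening run, cut at about 7.5% in these data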;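 further: red hydrolysis product quenches plate fluorescence so inhibitors raise well fluorescence; 0% = enzyme with DMSO and 100% = DMSO without enzyme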
VIM-2 confirm = VIM-2 inhibition, confirmation assay; shares compounds with IMP-1 inhibitor; purified VIM-2 enzyme, nitrocefin absorbance; inhibition, % at 5.6 µM; 73% of 200 active; in the data active means inhibition above about 8%;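 further: 0% = enzyme with vehicle and 100% = no enzyme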
TEM-1 inh 2 = blocks E. coli TEM-1 beta-lactamase, VIM-2 IMP-1 counter-screen. shares compounds with IMP-1 inhibitor. inhibition, % at 5.6 µM. AID 2184. nitrocefin absorbance inhibition. 50% of 200 active; in the data active means inhibition above about 0.66%
IMP-1 inh conf = confirmation of P. aeruginosa IMP-1 metallo-beta-lactamase inhibitors; AID 2189; 60% of 200 active; inhibition, % at 5.6 µM; purified IMP-1 enzyme, absorbance substrate hydrolysis; shares compounds with IMP-1 inhibitor; in the data active means inhibition above about 4.9%;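 further: 0% = enzyme with vehicle and 100% = vehicle without enzyme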
* = called active by the depositor; i = inactive; ? = inconclusive; . = no result shown.

SMILES | Runt-CBFb FRET | Runt-SMMHC FRET | IMP-1 inhibitor | RanGTP-Impb inh | VIM-2 inhibitor | VIM-2 confirm | TEM-1 inh 2 | IMP-1 inh conf
Cc1c(CCC(=O)O)c(=O)n2c([nH]c3ccccc32)c1C#N | 7 | 3 | -4 | ? | 0 | . | . | .
CCCc1[nH]nc2c1C1(C(=O)N(CC)c3ccccc31)C(C#N)=C(N)O2 (stereo not given) | -2 | 0 | -4 | 3 | 0 | . | . | .
O=C(O)CCCN1C(=O)/C(=C/C=C/c2ccco2)SC1=S | 46 | -3 | 10* | -9 | 7 | -1 | -4 | -3
c1ccc(-n2cnc3cc(NCc4cccs4)ccc32)cc1 | -1 | 2 | 1 | ? | 0 | . | . | .
CCN(CC)c1ccc2cc(-c3nnc(-c4ccccc4)o3)c(=O)oc2c1 | 5 | 83* | 8.3* | 115* | 8.4* | 33* | 43* | 26*
Cc1ccc(Nc2nc3ccccc3s2)c(C)c1 | 0 | 1 | -2 | 1 | -3 | . | . | .
CCCN1CCN(CCCNC(=O)C(CC)n2nc(C)c3sc4ccccc4c3c2=O)CC1 (stereo not given) | . | . | -3 | 4 | 1 | . | . | .
CCOC(=O)N/N=C/c1cc(OC)c(O)c(OC)c1 | 13 | 12 | -3 | 9 | -2 | . | . | .
CC1CC(C)CN(C(=O)CCC(=O)Nc2nnc(C3CCCCC3)s2)C1 (stereo not given) | . | . | -3 | 2 | -2 | . | . | .
CCCCC(Sc1nc(N)c(NC(=O)c2ccc(OCC)cc2)c(=O)[nH]1)C(=O)O (stereo not given) | 3 | 0 | -1 | 2 | 0 | . | . | .
CNc1ccc2c3c(cccc13)C(=O)N(C)C2=O | . | . | 44* | i | 50* | 76* | 87* | 59*
N#C/C(=C\c1ccc(C#N)cc1)C(=O)c1ccccc1 | 22 | 23 | -1 | 2 | 0 | . | . | .
C=C1CCc2c([nH]c3ccc(OCC(C)C)cc23)C1=O | . | . | -3 | 0 | -1 | . | . | .
O=C1c2ccccc2-c2onc3ccc(NCCCn4ccnc4)c1c23 | -193 | -184 | 4.6* | -278 | 55* | 89* | 69* | 56*
Cc1cc2nc3c(=O)[nH]c(=O)[nH]c3nc2c([N+](=O)[O-])c1N | -49 | -236 | 12* | . | 12* | 11* | 20* | 4
Cc1ccc(N=Cc2sc(O)c3ccccc23)cc1 | -100 | -38 | 24* | 2 | 8.4* | 14* | -2 | 1
CC1(C)Oc2ccc3ccc(=O)oc3c2-c2cnoc21 | -10 | 0 | -3 | -1 | -2 | . | . | .
Cc1cccn2c(=O)c3cc(C(=O)NCCCn4ccnc4)n(C)c3nc12 | 2 | 11 | 23* | 4 | 10* | 32* | -4 | 2
COc1ccc(Cl)cc1Nc1nnc(-c2ccncc2)s1 | . | . | 19* | -1 | 8.7* | 3 | -1 | 12*
O=C(Nc1ccc2oc(-c3ccccc3F)nc2c1)c1ccc([N+](=O)[O-])o1 | . | . | 41* | -1 | 12* | 8.5* | 7.1* | 24*
COCCCn1c(=NC(=O)c2ccccc2)c(C#N)cc2c(=O)n3cccc(C)c3nc21 | 24 | 88* | 8.5* | 49* | 9.3* | 18* | 32* | 11*
CC(=O)Nc1ccc(N2C(=O)c3cccc4c(O)ccc(c34)C2=O)cc1 | . | . | 34* | -181 | 40* | 30* | 34* | 28*
COc1ccc(CNCCCC(=O)Nc2c(Cl)ccc(C)c2Cl)cc1OC | . | . | -3 | -3 | -3 | . | . | .
N=C1/C(=C\c2coc3ccc(O)cc3c2=O)C(=O)N=C2SC=CN12 | -38 | -332 | 11* | -78 | 9.9* | 17* | 8.0* | 14*
CC(NC(=O)c1ccco1)C(=O)N1CCN(C(c2ccccc2)c2ccccc2)CC1 (stereo not given) | . | . | -1 | -3 | -2 | . | . | .
SMILES | Runt-CBFb FRET | Runt-SMMHC FRET | IMP-1 inhibitor | RanGTP-Impb inh | VIM-2 inhibitor | VIM-2 confirm | TEM-1 inh 2 | IMP-1 inh conf
CCN(CC)c1ccc2cc(-c3nc4ccccc4[nH]3)c(=O)oc2c1 | 19 | 79* | 18* | 129* | 13* | 61* | 105* | 59*
CC1Cc2cc(/C(O)=C3/C(=O)C(=O)N(CCCn4ccnc4)C3c3ccc(Br)cc3)ccc2O1 (stereo not given) | . | . | -1 | 0 | -3 | . | . | .
CCN(CC)CCOC(=O)c1ccc(N/C=C(/C#N)c2nc(-c3cc4ccccc4oc3=O)cs2)cc1 | . | . | 13* | -8 | 42* | 52* | -5 | 11*
O=C(Nc1ccc(C(F)(F)F)cc1)c1ccc(NC(=O)C2CCCO2)cc1 (stereo not given) | . | . | 16* | 4 | 9.1* | 9.9* | -2 | 9.8*
COc1ccc(Cn2c(O)c(C=Nc3ccccc3C(=O)O)c3ccccc3c2=O)cc1 | 2 | 3 | -1 | 6 | 1 | . | . | .
CC(C)C[C@@H](CC#N)N1CCN(Cc2ccccc2)CCC1=O | . | . | -1 | 2 | 1 | . | . | .
CC(=O)NCCn1c(SCc2cccc([N+](=O)[O-])c2)nc2ccccc2c1=O | -4 | -2 | 1 | 2 | 0 | . | . | .
O=S(=O)(NCc1ccccc1)NCc1ccc(Cl)cc1Cl | . | . | 0 | -1 | -1 | . | . | .
O=C1c2cccc3c(O)ccc(c23)C(=O)N1Cc1ccco1 | -328 | -234 | 21* | i | 18* | 31* | 38* | 28*
Cc1c(O)ccc(C(=O)CN2CCN(Cc3ccc4c(c3)OCO4)CC2)c1O | 1 | -130 | 87* | 3 | 91* | -1 | -6 | -2
CN1/C(=C\C=C2/SC(=S)N(CC(=O)O)C2=O)C(C)(C)c2ccccc21 | -22 | -110 | 17* | -24 | 11* | 23* | 21* | 21*
Cc1c(C(=O)NCC(c2ccco2)N(C)C)oc2c(Cl)cccc12 (stereo not given) | . | . | . | -2 | . | . | . | .
N#Cc1c(N)n(-c2ccc(O)cc2)c2nc3ccccc3nc12 | 4 | 12 | -4 | ? | 2 | . | . | .
COc1ccccc1-c1csc(-n2ncc(C#N)c2N)n1 | . | . | 22* | 5 | 17* | 10* | -2 | 12*
Cc1onc(-c2ccccc2Cl)c1C(=O)OCn1nnc2ccccc2c1=O | 0 | -8 | -3 | -4 | -2 | . | . | .
Cn1cc(/C=C/c2cc[n+](C)cc2)c2cc(Cl)ccc21 | . | . | 5.8* | -228 | 13* | 22* | 2.8* | 4
COC(=O)c1c(NC(=O)CN2CCN(S(=O)(=O)c3ccccc3)CC2)sc2c1CCC(C)C2 (stereo not given) | 0 | -2 | -3 | 3 | -3 | . | . | .
CCCCC(Sc1nc(N)c(NC(=O)c2ccco2)c(=O)[nH]1)C(=O)O (stereo not given) | . | . | 12* | 1 | 12* | 25* | 1.7* | 36*
C/C(=N/NC(=O)CNC(=O)COc1ccccc1)c1ccc(Cl)cc1 | . | . | -3 | -11 | -4 | . | . | .

Assay outcomes deposited in PubChem BioAssay by several laboratories.
